Test results published in article PMC4567406 (Journal of medicinal chemistry, 2015).
“Also recorded” adds a separate entry of the source.

Tests used:
[1] = test system: IDH1 mutated cancer cells; conditions: cited from earlier work
[2] = test system: BXD-3752 glioma cells without an IDH1 mutation; experiment: Proliferation of glioma stem-like cells; format: cell-based; conditions: BXD-3752, no IDH1 mutation, 14 days
[3] = test system: BT142 glioma cells with IDH1 R132H mutation; experiment: Proliferation of glioma stem-like cells; format: cell-based; conditions: 14 days
IDH1(R132H) [4] = target: T1, IDH1(R132H) (Homo sapiens, UniProt O75874, R132H); experiment: IDH1; format: biochemical; conditions: for Fold less active than compound 4: IDH1(R132H) Ki compared with compound 4
T1 sequence (O75874 whole entry R132H): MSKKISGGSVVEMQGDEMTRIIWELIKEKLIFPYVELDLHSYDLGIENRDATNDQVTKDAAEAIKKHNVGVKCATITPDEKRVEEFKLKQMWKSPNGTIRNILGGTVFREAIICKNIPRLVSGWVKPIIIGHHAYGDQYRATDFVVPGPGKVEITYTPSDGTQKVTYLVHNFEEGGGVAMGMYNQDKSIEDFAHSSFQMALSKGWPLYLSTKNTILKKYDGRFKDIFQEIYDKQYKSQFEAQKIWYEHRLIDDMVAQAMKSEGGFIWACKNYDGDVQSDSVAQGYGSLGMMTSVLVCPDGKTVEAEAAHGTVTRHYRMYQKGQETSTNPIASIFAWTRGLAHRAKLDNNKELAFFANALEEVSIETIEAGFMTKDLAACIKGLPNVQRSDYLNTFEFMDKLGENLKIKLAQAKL
Procedure, shortened: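 E. coli-expressed, column-purified IDH1(R132H) (100 nM) in 50 mM HEPES pH 7.5 with 4 mM MgCl2, 100 µM NADPH and graded inhibitor. After 5 min preincubation, 1 mM α-KG was added to start the reaction. NADPH consumption was read at 340 nm every 30 s. IC50s came from dose-response fits. Ki was derived by Cheng-Prusoff (Km 0.965 mM), or by Morrison tight-binding fitting when IC50 <1 µM. Values are means of ≥3 independent runs.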

[5] = test system: HT1080 cells (IDH1 R132C); experiment: D2HG production inhibition in HT1080 cells; format: cell-based, human; conditions: treated 2 days (48h)
Procedure, shortened: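 HT1080 cells (10^5/well) grown in DMEM with 10% dialyzed FBS and exposed to increasing test-compound concentrations for 48h. Culture medium was collected, diluted with MeOH and centrifuged (20,000 rpm, 3 min). D2HG in the supernatant was quantified by HPLC-MS.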

IDH1(R132H) [6] = target: T1, IDH1(R132H); experiment: Isothermal titration calorimetry; format: binding
IDH1(R132H) [7] = target: T1, IDH1(R132H); experiment: Steady-state enzyme kinetic study; format: biochemical
[8] = test system: HT1080 cells (IDH1 R132C); experiment: Histone lysine methylation levels, Western blot; format: cell-based, human; conditions: treated 4 days
Procedure, shortened: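 After 4 days of test-compound exposure, histones were extracted from treated and control HT1080 cells. Extracts were analysed by Western blot using antibodies to total human histone H3 and to specific methylated lysine marks.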

[9] = IDH1(R132H) 100 μM without NADPH, 298K
[10] = IDH1(R132H) 100 μM without NADPH, 298K, pH 7.4

## Cc1ccccc1C(C(=O)NC1CCCCC1)N(C(=O)Cn1ccnc1C)c1cccc(F)c1 (stereo not shown) [Compound 1, reference compound]
[1]
  Effect on proliferation of IDH1 mutated cancer cells: can also inhibit proliferation
[2]
  Effect on proliferation / neurosphere formation of glioma stem-like cells: did not affect neurosphere formation
[3]
  Effect on proliferation / neurosphere formation of glioma stem-like cells: inhibited neurosphere formation; also recorded: can inhibit growth

## O=C1C(=Cc2ccc(O)c(O)c2)NC(=S)N1Cc1ccccc1 [Compound 4, 3-benzyl-5-(3,4-dihydroxybenzylidene)-2-thiohydantoin]
IDH1(R132H) [4]
  Ki: 4.7 µM

## COc1ccc(/C=C2/NC(=S)N(c3ccccc3)C2=O)cc1OC [Compound 6]
IDH1(R132H) [4]
  Inhibitory activity against IDH1(R132H) in words: inactive

## COc1ccc(CN2C(=O)/C(=C\c3ccc(OC)c(OC)c3)NC2=S)cc1 [Compound 7]
IDH1(R132H) [4]
  Inhibitory activity against IDH1(R132H) in words: inactive

## O=C1/C(=C\c2ccc(O)c(O)c2)NC(=S)N1c1ccccc1 [Compound 8]
IDH1(R132H) [4]
  Fold less active than compound 4: ~ 3 fold

## O=C1/C(=C\c2ccc(O)c(O)c2)NC(=S)N1Cc1ccc(O)cc1 [Compound 9]
IDH1(R132H) [4]
  Fold less active than compound 4: ~ 3 fold

## O=C1/C(=C\c2cccnc2)NC(=S)N1Cc1ccccc1 [Compound 10]
IDH1(R132H) [4]
  Inhibitory activity against IDH1(R132H) in words: inactive

## COc1ccc(/C=C2/NC(=S)N(Cc3ccccc3)C2=O)cn1 [Compound 11]
IDH1(R132H) [4]
  Inhibitory activity against IDH1(R132H) in words: inactive

## CN1C(=O)/C(=C\c2ccc(=O)[nH]c2)NC1=S [Compound 16]
[5]
  Effect on production of D2HG: significantly reduced the production of D2HG; also recorded: significantly reduced amount of D2HG
[2]
  Effect on proliferation / neurosphere formation of glioma stem-like cells: did not affect neurosphere formation; also recorded: did not have activity
[3]
  Effect on proliferation / neurosphere formation of glioma stem-like cells: inhibited neurosphere formation; also recorded: significantly inhibit proliferation

## O=C1NC(=S)N/C1=C/c1ccc(=O)[nH]c1 [Compound 18]
IDH1(R132H) [6]; [9]
  calculated ΔS of binding: 95.0 J K^−1 mol^−1
  ΔG of binding: -7.12 kcal/mol
IDH1(R132H) [6]; [10]
  Ka (affinity constant): 168000 M⁻¹
  ΔH of binding: -0.359 kcal/mol
IDH1(R132H) [6]; IDH1(R132H) 133 μM in the presence of NADPH (300 μM)
  ΔH of binding: -0.598 kcal/mol
IDH1(R132H) [7]; variable NADPH, Michaelis-Menten plot
  Mode of action against the cofactor NADPH: noncompetitive
IDH1(R132H) [7]; variable α-KG, Lineweaver-Burk plot
  Mode of action against the substrate α-KG: competitive
[5]
  Effect on production of D2HG: significantly reduced the production of D2HG; also recorded: significantly reduced amount of D2HG
[2]
  Effect on proliferation / neurosphere formation of glioma stem-like cells: did not affect neurosphere formation; also recorded: did not have activity
[3]
  Effect on proliferation / neurosphere formation of glioma stem-like cells: inhibited neurosphere formation; also recorded: significantly inhibit proliferation
[8]
  Effect on histone lysine methylation levels (H3K4me3, H3K4me2, H3K27me2, H4K20me2): significantly reduced methylation levels; also recorded: significantly reduce the methylation levels

## COc1ccc(/C=C2/NC(=S)N(CC(=O)O)C2=O)cn1 [Compound 19]
IDH1(R132H) [4]
  Inhibitory activity against IDH1(R132H) in words: none of these compounds are active

## O=C(O)CN1C(=O)/C(=C\c2ccc(=O)[nH]c2)NC1=S [Compound 20]
[5]
  Effect on production of D2HG: did not significantly reduce D2HG
IDH1(R132H) [4]
  Inhibitory activity against IDH1(R132H) in words: none of these compounds are active
[8]
  Effect on histone lysine methylation levels (H3K4me3, H3K4me2, H3K27me2, H4K20me2): did not significantly affect histone methylation levels; also recorded: did not significantly reduce

## O=C1NC(=S)N/C1=C/c1ccnc(Br)c1 [Compound 32]
IDH1(R132H) [4]
  Inhibitory activity against IDH1(R132H) in words: Loss of activity

## COc1ccc(/C=C2/NC(=O)NC2=O)cn1 [Compound 37]
IDH1(R132H) [4]
  Inhibitory activity against IDH1(R132H) in words: Complete loss of activity

## O=C1NC(=O)/C(=C\c2ccc(=O)[nH]c2)N1 [Compound 38]
IDH1(R132H) [4]
  Inhibitory activity against IDH1(R132H) in words: Complete loss of activity

## NC1=N/C(=C/c2ccc(=O)[nH]c2)C(=O)N1 [Compound 39]
IDH1(R132H) [4]
  Inhibitory activity against IDH1(R132H) in words: inactive

## CSC1=N/C(=C/c2ccc(=O)[nH]c2)C(=O)N1 [Compound 40]
IDH1(R132H) [4]
  Inhibitory activity against IDH1(R132H) in words: completely lose the inhibitory activity

## CN1C(=O)/C(=C\c2ccc(=O)[nH]c2)N(C)C1=S [Compound 41]
IDH1(R132H) [4]; IDH1(R132H) Ki compared with compound 16
  Fold activity reduction compared to compound 16: 22 fold
